The text below walks through data of ChEMBL document CHEMBL3992558, “Benzimidazole inhibitors from the Niclosamide chemotype inhibit Wnt/β-catenin signaling with selectivity over effects on ATP homeostasis” (Bioorg Med Chem, 2017).

Each structure is given as a SMILES string. pEC50, pIC50: −log10 of the molar value. Active and inactive are the calls of the source. The calls are words filed in the database; no cut-off is given here.

In data set [1] the test system is HCT-116. Nature of the data set: Effect on ATP homeostasis in human HCT116 cells assessed as reduction in ATP level at 0.31 uM after 3 hrs in absence of glucose by ATP bioluminescent assay. The following applies: hct-116, 3 h. Type of data set: ADME, cell-based.
Data set [2] concerns HCT-116. The experiment in a line: Effect on ATP homeostasis in human HCT116 cells assessed as reduction in ATP level after 3 hrs in absence of glucose by ATP bioluminescent assay. Type of data set: ADME, cell-based. The following applies: for Activity: human, hct-116, 3 h. The method, boiled down: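 HCT-116 cells attached overnight on poly-D-lysine plates in McCoy's 5A/10% FBS, then switched to glucose-free DMEM with 2mM sodium pyruvate and 2mM L-glutamine containing compound (0.1% final DMSO). After 3 h at 37°C, 5% CO2, cells were lysed in Somatic Cell ATP Releasing Reagent and ATP was read by luciferase bioluminescence, normalized to DMSO control.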

The test system of data set [3] is HCT-116. The experiment in a line: Effect on ATP homeostasis in human HCT116 cells assessed as reduction in ATP level at 0.5 to 2 uM after 3 hrs in glucose supplemented media by ATP bioluminescent assay. In kind it is ADME, cell-based. The following applies: hct-116, 3 h. The method, boiled down: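 HCT-116 cells attached overnight on poly-D-lysine plates, then treated 3 h at 37°C in DMEM with 2mM sodium pyruvate, 2mM L-glutamine and 5mM glucose (0.1% final DMSO). ATP was read by luciferase bioluminescence after lysis with Somatic Cell ATP Releasing Reagent, normalized to DMSO control.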

The species entered for data set [4] is Homo sapiens. Nature of the data set: Inhibition of Wnt/beta-catenin signaling in human SW480 cells assessed as downregulation of Cyclin D1 protein expression at 5 uM after 18 hrs by Western blot method. In kind it is cell-based. The method, boiled down:
(§1)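 HCT-116 (McCoy's 5A) or SW480 (MEM) cells, each with 10% FBS, were grown 48 h on poly-D-lysine-coated wells to 60–80% confluency. Fresh medium with compound or DMSO (0.1% final) was added for 18 h. Cytosolic fractions (β-catenin, Axin2) were isolated with hypotonic buffer, or whole cells were lysed in Laemmli buffer (c-Myc, Cyclin D1, Survivin). Immunoblots used β-actin as loading control.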

Data set [5] is filed under the species Homo sapiens. Nature of the data set: Inhibition of Wnt/beta-catenin signaling in human SW480 cells assessed as downregulation of survivin protein expression at 5 uM after 18 hrs by Western blot method. In kind it is cell-based. The method, boiled down:
as §1
(In general: In western blotting, separated proteins are transferred to a membrane and probed.)

In another data set the test system is HEK293 (Homo sapiens). The experiment in a line: Effect on ATP homeostasis in human HEK293 cells assessed as reduction in ATP level after 3 hrs in absence of glucose by ATP bioluminescent assay. The note with it: HEK293, 3 h.
The species named for data set [6] is Homo sapiens. Nature of the data set: Inhibition of Wnt/beta-catenin signaling in human HCT116 cells assessed as downregulation of survivin protein expression at 5 uM after 18 hrs by Western blot method. Type of data set: cell-based. The method, boiled down:
as §1

For data set [7], the species on record is Homo sapiens. Nature of the data set: Inhibition of Wnt/beta-catenin signaling in human HCT116 cells assessed as downregulation of Cyclin D1 protein expression at 5 uM after 18 hrs by Western blot method. Type of data set: cell-based. The procedure, abridged: as §1
The species entered for data set [8] is Homo sapiens. The experiment in a line: Inhibition of Wnt/beta-catenin signaling in human HCT116 cells assessed as downregulation of cytosolic beta-catenin protein expression at 5 uM after 18 hrs by Western blot method. Type of data set: cell-based. The procedure, abridged:
as §1

For data set [9], the species on record is Homo sapiens. Nature of the data set: Inhibition of Wnt/beta-catenin signaling in human HCT116 cells assessed as downregulation of c-Myc protein expression at 5 uM after 18 hrs by Western blot method. Type of data set: cell-based. The method, boiled down:
as §1

Data set [10] can be described thus: (§2) Inhibition of Wnt/beta-catenin signaling (unknown origin) expressed in HEK293 cells assessed as inhibition of Wnt3A-stimulated beta-catenin response transcription after 6 hrs by TOPflash dual luciferase reporter gene assay. The following applies: Homo sapiens, HEK293, 6 h. In kind it is cell-based. The method, boiled down:
(§3)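 HEK293 cells stably carrying p8xTOPFlash and Renilla pRL-TK were seeded at confluency and given Wnt-3A conditioned medium (from L Wnt-3A cells) containing compound, 0.04–10 μM, or DMSO for 6 h. Lysates were read by dual-luciferase assay. The DMSO/Wnt3A signal was set as 100%, and curves were fit (mean ± SEM, n ≥ 3). Percent inhibition at 10 μM was reported where no IC50 could be fitted.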

For data set [11], the species on record is Homo sapiens. The data set is described as §2. In kind it is cell-based. The method, boiled down:
as §3

In data set [12] the test system is HCT-116. The experiment in a line: Effect on ATP homeostasis in human HCT116 cells assessed as reduction in ATP level at 0.63 uM after 3 hrs in absence of glucose by ATP bioluminescent assay. Type of data set: ADME, cell-based. The note with it: hct-116, 3 h.
For data set [13], the species on record is Homo sapiens. Nature of the data set: Inhibition of Wnt/beta-catenin signaling in human U2OS cells expressing GFP-fused Fzd1 assessed as GFP-Fzd1 internalization by measuring number of punctate formed at 12.5 uM after 6 hrs by confocal microscopic method. In kind it is cell-based. The method, boiled down: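 U2OS cells stably expressing Frizzled1-GFP were plated in confocal dishes for 24 h, then treated with 12.5 μM compound in DMSO or DMSO for 6 h at 37°C and fixed in 4% paraformaldehyde. Confocal images (488-nm excitation) were read twice, blinded, and punctate was scored versus control on a 0–5 scale (0, 1, 3, 5).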

The species entered for data set [14] is Homo sapiens. The experiment in a line: Inhibition of Wnt/beta-catenin signaling (unknown origin) expressed in HEK293 cells assessed as inhibition of Wnt3A-stimulated beta-catenin response transcription at 0.63 uM after 6 hrs by TOPflash dual luciferase reporter gene assay relative to control. Type of data set: cell-based. The method, boiled down:
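TOPFlash/Renilla stable HEK293 cells were split from the same batch as parallel ATP assay plates, attached overnight, then treated 6 h with compound in Wnt-3A conditioned medium. Dual-luciferase read-out was taken relative to the DMSO control. Three separate experiments used different cell batches.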
(A reporter such as luciferase makes a cellular process visible.)

For data set [15], the species on record is Homo sapiens. Nature of the data set: Inhibition of Wnt/beta-catenin signaling in human SW480 cells assessed as downregulation of c-Myc protein expression at 5 uM after 18 hrs by Western blot method. Type of data set: cell-based. The method, boiled down:
as §1

For data set [16], the species on record is Homo sapiens. The experiment in a line: Inhibition of Wnt/beta-catenin signaling in human HCT116 cells assessed as downregulation of cytosolic Axin2 protein expression at 5 uM after 18 hrs by Western blot method. Type of data set: cell-based. The procedure, abridged: as §1
The species named for data set [17] is Homo sapiens. Nature of the data set: Inhibition of Wnt/beta-catenin signaling in human SW480 cells assessed as downregulation of cytosolic beta-catenin protein expression at 5 uM after 18 hrs by Western blot method. Type of data set: cell-based. The procedure, abridged: as §1
For data set [18], the species on record is Homo sapiens. The experiment in a line: Inhibition of Wnt/beta-catenin signaling in human SW480 cells assessed as downregulation of cytosolic Axin2 protein expression at 5 uM after 18 hrs by Western blot method. Type of data set: cell-based. The procedure, abridged:
as §1

In the case of `O=[N+]([O-])c1ccc2[nH]c(-c3cc(Cl)ccc3O)nc2c1`, the Activity entry in the data set on HCT-116 [1] is listed as “Non-Toxic”; in the data set on HCT-116 [2], “Dose-dependent effect”; with HCT-116 [3] it was “Non-Toxic”.

In the case of `O=[N+]([O-])c1ccc2[nH]c(-c3cc(F)ccc3O)nc2c1`, the inhibition entry in the data set listed under Homo sapiens [4], in the data set listed under Homo sapiens [5], in the data set filed under Homo sapiens [6], in the data set listed under Homo sapiens [7], in the data set listed under Homo sapiens [8] and in the data set filed under Homo sapiens [9] was “Active” throughout. The inhibition entry in the data set filed under Homo sapiens [14], in the data set listed under Homo sapiens [15], in the data set filed under Homo sapiens [16], in the data set listed under Homo sapiens [17] and in the data set listed under Homo sapiens [18] was “Active” throughout. Further, the pEC50 in the data set with HEK293 (Homo sapiens) is < 5.30. The negative logarithm of the IC50 (pIC50) with HCT-116 [2] (Homo sapiens, HCT-116, 3 h) is 5.22; in data set [10] it was 5.94 to 6.21. The Activity entry with HCT-116 [2] was “Dose-dependent effect”; with HCT-116 [12] it was “Non-Toxic”; in the data set listed under Homo sapiens [13] it was 2; with HCT-116 [3] it was “Non-Toxic”. Further, the inhibition entry in the data set filed under Homo sapiens [11] was “Dose-dependent effect”.

A word on the pEC50: it is the negative decadic logarithm of the EC50, by convention in mol/L. A word on the pIC50: it is the negative decadic logarithm of the IC50, by convention in mol/L.
